Experimental data pooled from the literature.
Organism: Staphylococcus aureus
Observed: microbial growth

SMILES	technique	strain	setting	MIC
Cc1ccc2nc(-c3ccco3)[nH]c2c1	broth dilution	ATCC43300 MRSA	drug-resistant strain	256 µg/mL
Cc1cccc2nc(-c3ccc([N+](=O)[O-])o3)[nH]c12	broth dilution	ATCC700699 MRSA	drug-resistant strain	2 µg/mL
COC(=O)c1cc(-c2cccc(NC(=O)Nc3ccc(Cl)c(C(F)(F)F)c3)c2)on1	broth dilution	ATCC29213	–	> 64 µg/mL
C=C(NC(=O)C(=C)NC(=O)c1csc(C2=N[C@@H]3c4csc(n4)[C@H]4NC(=O)c5csc(n5)[C@H]([C@](C)(O)[C@@H](C)O)NC(=O)[C@H]5CSC(=N5)/C(=C/C)NC(=O)[C@H]([C@@H](C)O)NC(=O)c5csc(n5)[C@]3(CC2)NC(=O)[C@H](C)NC(=O)C(=C)NC(=O)[C@H](C)NC(=O)[C@H]([C@@H](C)CC)N[C@@H]2C=Cc3c([C@H](C)O)cc(nc3[C@H]2O)C(=O)O[C@@H]4C)n1)C(N)=O	–	MRSA	–	0.12 µg/mL
Clc1ccc(-c2nc3ccccc3n2Cc2ccccc2)cc1	broth dilution	ATCC43300 MRSA	drug-resistant strain	256 µg/mL
COC(=O)c1cc(-c2cccc(NC(=O)NCc3ccccc3)c2)on1	broth dilution	ATCC29213	–	> 64 µg/mL
CN[C@H](CC(C)C)C(=O)N[C@H]1C(=O)N[C@@H](CC(N)=O)C(=O)N[C@H]2C(=O)N[C@H]3C(=O)N[C@H](C(=O)N[C@H](C(=O)O)c4cc(O)cc(O)c4-c4cc3ccc4O)[C@H](O)c3ccc(c(Cl)c3)Oc3cc2cc(c3O[C@@H]2O[C@H](CO)[C@@H](O)[C@H](O)[C@H]2O[C@H]2C[C@](C)(N)[C@H](O)[C@H](C)O2)Oc2ccc(cc2Cl)[C@H]1O	–	UAMS1	–	1 µg/mL
O=[N+]([O-])c1ccc(-c2nc3ccccc3n2Cc2ccccc2)cc1	broth dilution	ATCC43300 MRSA	drug-resistant strain	4 µg/mL
COC(=O)c1cc(-c2cccc(NC(=O)Nc3ccc(OC)cc3)c2)on1	broth dilution	ATCC29213	–	> 64 µg/mL
CCCCCC/C=C\CCCCCCCCCC(=O)CP(=O)(O)O	–	ATCC33591 MRSA	drug-resistant strain	100 µg/mL
C=CCn1c(-c2ccc(Cl)cc2)nc2ccccc21	broth dilution	ATCC43300 MRSA	drug-resistant strain	128 µg/mL
C/C(=C\C(=O)OCCCCCCCCC(=O)O)C[C@@H]1OC[C@H](C[C@@H]2O[C@H]2[C@@H](C)[C@H](C)O)[C@@H](O)[C@H]1O	–	BAA1556 MRSA	drug-resistant strain	> 8000 µM
CNC(=O)c1cc(Oc2ccc(NC(=S)Nc3ccc(Cl)c(C(F)(F)F)c3)cc2)ccn1	–	NCTC8325	–	10 µM
CC1(C)CC[C@]2(C(=O)O)CC[C@]3(C)C(=CC[C@@H]4[C@@]5(C)CC[C@H](O)C(C)(C)[C@@H]5CC[C@]43C)[C@@H]2C1	–	ATCC29213	–	128 µg/mL
Cc1ccc2[nH]c3c(c2c1)CCCC3NCCc1ccc(O)cc1 (stereo not shown)	broth dilution	VISA	–	16 µg/mL
COC(=O)c1cc(-c2cccc(NC(=S)Nc3cccc(Br)c3)c2)on1	broth dilution	ATCC29213	–	> 64 µg/mL
COc1cc(C)c(Cc2cnc(N)nc2N)cc1OC	broth dilution	–	–	~16.6 µM
Cc1ccc2nc(-c3ccccc3O)[nH]c2c1	broth dilution	ATCC43300 MRSA	drug-resistant strain	256 µg/mL
O=C(CCCCC1CCCCC1)CP(=O)(O)O	–	ATCC33591 MRSA	drug-resistant strain	> 200 µg/mL
